Data: ChEMBL document CHEMBL1255491, “Altered growth, pigmentation, and antimicrobial susceptibility properties of Staphylococcus aureus due to loss of the major cold shock gene cspB” (2010)
Converted amounts (≈) assume the structure as drawn.

Tests used:
Format in all cases: functional
Staphylococcus aureus [1] = assay: Antimicrobial activity against Staphylococcus aureus BD1 harboring aphA-3 insertion in cspB gene by Etest
In short: (§1)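 MIC by Etest strip (daptomycin, gentamicin, teicoplanin, trimethoprim-sulfamethoxazole), following the manufacturer's protocol with changes. Inoculum came from cells grown in TSB at 37°C for at least 20 h.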

Staphylococcus aureus [2] = assay: Antimicrobial activity against methicillin-resistant Staphylococcus aureus COL grown at 15 degC and measured at 15 degC by Etest
Staphylococcus aureus [3] = assay: Antimicrobial activity against methicillin-resistant Staphylococcus aureus isolate COL by Etest; in short: as §1
Staphylococcus aureus [4] = assay: Antimicrobial activity against Staphylococcus aureus BD2 harboring wild-type cspB gene by Etest; in short: as §1
Staphylococcus aureus [5] = assay: Antimicrobial activity against methicillin-resistant Staphylococcus aureus COL grown at 37 degC and measured at 37 degC by Etest
In short: (§2)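 Strain COL was grown in TSB at 37°C to mid-log phase, split into equal halves, and kept 1 h at 37°C (control) or 15°C (cold shock). Etest strips for daptomycin, gentamicin or trimethoprim-sulfamethoxazole were then applied per the manufacturer.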

Staphylococcus aureus [6] = assay: Antimicrobial activity against methicillin-resistant Staphylococcus aureus COL grown at 37 degC and measured at 15 degC by Etest; in short: as §2
Staphylococcus aureus [7] = assay: Antimicrobial activity against methicillin-resistant Staphylococcus aureus COL grown at 15 degC and measured at 37 degC by Etest; in short: as §2
Staphylococcus aureus [8] = assay: Ratio of MIC for methicillin-resistant Staphylococcus aureus COL grown at 15 degC and measured at 37 degC to MIC for methicillin-resistant Staphylococcus aureus COL grown at 15 degC and measured at 15 degC by Etest
Staphylococcus aureus [9] = assay: Ratio of MIC for methicillin-resistant Staphylococcus aureus COL grown at 37 degC and measured at 37 degC to MIC for methicillin-resistant Staphylococcus aureus COL grown at 37 degC and measured at 15 degC by Etest

Compound	MIC (Staphylococcus aureus [1]) [µg/mL]	MIC (Staphylococcus aureus [2]) [µg/mL]	MIC (Staphylococcus aureus [3]) [µg/mL]	MIC (Staphylococcus aureus [4]) [µg/mL]	MIC (Staphylococcus aureus [5]) [µg/mL]	MIC (Staphylococcus aureus [6]) [µg/mL]	MIC (Staphylococcus aureus [7]) [µg/mL]	Ratio (Staphylococcus aureus [8])	Ratio (Staphylococcus aureus [9])
GENTAMICIN	32	0.29	0.38	0.38	0.34	0.21	0.38		
CCCCCCCCCC(=O)N[C@@H](Cc1c[nH]c2ccccc12)C(=O)N[C@H](CC(N)=O)C(=O)N[C@@H](CC(=O)O)C(=O)N[C@@H]1C(=O)NCC(=O)N[C@@H](CCCN)C(=O)N[C@@H](CC(=O)O)C(=O)N[C@H](C)C(=O)N[C@@H](CC(=O)O)C(=O)NCC(=O)N[C@H](CO)C(=O)N[C@@H]([C@H](C)CC(=O)O)C(=O)N[C@@H](CC(=O)c2ccccc2N)C(=O)O[C@@H]1C	0.064 (≈ 0.0395 µM)	0.63 (≈ 0.389 µM)	1.5 (≈ 0.926 µM)	2 (≈ 1.23 µM)	1.5 (≈ 0.926 µM)	0.46 (≈ 0.284 µM)	1.5 (≈ 0.926 µM)	2.4	4
CC(=O)N[C@@H]1[C@H](Oc2c3cc4cc2Oc2ccc(cc2Cl)[C@@H](O[C@@H]2O[C@@H](CO)[C@@H](O)[C@H](O)[C@@H]2NC(C)=O)[C@@H]2NC(=O)[C@H](NC(=O)[C@@H]4NC(=O)[C@H]4NC(=O)[C@@H](Cc5ccc(c(Cl)c5)O3)NC(=O)[C@H](N)c3ccc(O)c(c3)Oc3cc(O)cc4c3)c3ccc(O)c(c3)-c3c(O[C@H]4O[C@H](CO)[C@@H](O)[C@@H](O)[C@@H]4O)cc(O)cc3[C@@H](C(=O)O)NC2=O)O[C@@H](CO)[C@@H](O)[C@@H]1O	0.75 (≈ 0.424 µM)		3 (≈ 1.7 µM)	2 (≈ 1.13 µM)					
